Calls of active or inactive are those of the source. The calls are words filed in the database; no cut-off is given here.
Tests used:
[1] = system: Xenopus; test: Induction of progesterone-independent of MPF activation in immature stage VI Xenopus oocyte by Western blot analysis
Procedure, shortened: (§1)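 Oocytes treated with DMSO or compound without progesterone, harvested when 50% of treated oocytes completed GVBD, sorted by GVBD status. Lysates run on 10% gel and blotted with phospho-MAPK Thr202/Tyr204 and phospho-Cdc2 Tyr15 antibodies (1:1000), with tubulin as loading control. MPF activation read as Cdc2 dephosphorylation.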

[2] = Anticancer activity against human MOLT4 cells assessed as growth inhibition at 10^-5 M; format: functional; conditions: MOLT-4, read-out: GI
Procedure, shortened: (§2)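 NCI-60 human tumour cell line panel screened at a single concentration of 10^-5 M; value is percent growth inhibition relative to untreated growth.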

[3] = system: Xenopus; test: Induction of progesterone-independent of MAPK activation in immature stage VI Xenopus oocyte by Western blot analysis; procedure, shortened: as §1
[4] = Anticancer activity against human RPMI8226 cells assessed as growth inhibition at 10^-5 M; format: functional; conditions: RPMI-8226, read-out: GI; procedure, shortened: as §2
[5] = system: HL-60(TB); test: Anticancer activity against human HL-60(TB) cells assessed as growth inhibition at 10^-5 M; format: functional; conditions: read-out: GI
Procedure, shortened: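 NCI 60 panel initial screen at a single concentration of 10^-5 M. Value is reported as percent growth inhibition of the cell line.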

[6] = Anticancer activity against human PC3 cells assessed as growth inhibition at 10^-5 M; format: functional; conditions: PC-3, read-out: GI; procedure, shortened: as §2
[7] = system: MCF7; test: Anticancer activity against human MCF7 cells assessed as growth inhibition at 10^-5 M; format: functional; conditions: read-out: GI; procedure, shortened: as §2
[8] = system: K562; test: Anticancer activity against human K562 cells assessed as growth inhibition at 10^-5 M; format: functional; conditions: read-out: GI; procedure, shortened: as §2
[9] = system: Oocyte; test: Induction of immature stage VI Xenopus oocyte maturation assessed as stimulation of progesterone-mediated maturation measured as germinal vesicle (nuclear) breakdown after overnight incubation; format: functional, cell-based; conditions: Xenopus laevis
[10] = system: CCRF-CEM; test: Anticancer activity against human CCRF-CEM cells assessed as growth inhibition at 10^-5 M; format: functional; conditions: read-out: GI; procedure, shortened: as §2
[11] = system: Oocyte; test: Induction of immature stage VI Xenopus oocyte maturation assessed as spontaneous maturation measured as germinal vesicle (nuclear) breakdown at 100 uM after overnight incubation; format: functional, cell-based
Procedure, shortened: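 Isolated Xenopus oocytes (20 per well) incubated overnight with compound in DMSO at 100 μM final, no progesterone. The next morning, GVBD is scored as a white spot at the animal pole. Rate is expressed relative to DMSO controls, where 2.0 means spontaneous maturation.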

C/C1=C\CC[C@@]2(C)O[C@@H]2[C@H]2OC(=O)/C(=C/c3ccccc3Br)[C@@H]2CC1
Activity [1]: Active
inhibition of growth at 10 µM [2]: 31.2%
Activity [3]: Active
inhibition of growth at 10 µM [4]: 21.3%
inhibition of growth at 10 µM [5]: 34.1%
inhibition of growth at 10 µM [6]: 42.3%
inhibition of growth at 10 µM [7]: 24.3%
inhibition of growth at 10 µM [8]: 28.1%
EC50 [9]: 6 µM
inhibition of growth at 10 µM [10]: 22.3%
Activity [11]: Active

From ChEMBL document CHEMBL3352597, “Heck products of parthenolide and melampomagnolide-B as anticancer modulators that modify cell cycle progression” (Eur J Med Chem, 2014)
